Screening data as filed in PubChem BioAssay.
Hits are enriched below; roughly 4% of the tested compounds scored in any of these assays.
UPR CHOP act = activators of apoptotic arm of unfolded protein response (CHOP); activation, % at 10 µM; CHO-CHOP luciferase reporter, UPR activation, luminescence; percent of tunicamycin response over DMSO baseline; actives 0.34% (n = 330,000); AID 449763;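 active = at 10 µM dose, activation of 40% or more, normalized to positive control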;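 also: 100% = tunicamycin at 10 µg/mL and 0% = DMSO alone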
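Assay system: CHO cells with stable CHOP pathway luciferase reporter; Buffer or medium: F12 plus 10% serum; Times: 16-18 h cell attachment, then 6 h compound exposure, 37 °C; Signal: luciferase luminescence; Read-out basis: percent activation relative to tunicamycin control; Control set: tunicamycin high control, DMSO low control.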
ABHD5-PLIN5 inh = blocks binding of human ABHD5 to perilipin-5. Q00G26+Q8WTS1. Split G. princeps luciferase complementation, luminescence, 4 h. inhibition, % at 4 µM. actives 0.78% (n = 360,000). AID 602281;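 active = inhibition above the mean inhibition across every tested compound plus 3 SD, cut at about 22% in these data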;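 also: 0% = DMSO only wells and the 100% control is not disclosed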
Mdm2 MdmX PPI = inhibitors of human Mdm2/MdmX interaction | SaOS-2 split-luciferase Mdm2/MdmX complementation, luminescence | inhibition, % at 8 µM | actives 3% (n = 330,000) | AID 485346;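 active = inhibition of at least 50% at 8 µM in the primary screen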
Target sequence (O15151 whole entry, looked up): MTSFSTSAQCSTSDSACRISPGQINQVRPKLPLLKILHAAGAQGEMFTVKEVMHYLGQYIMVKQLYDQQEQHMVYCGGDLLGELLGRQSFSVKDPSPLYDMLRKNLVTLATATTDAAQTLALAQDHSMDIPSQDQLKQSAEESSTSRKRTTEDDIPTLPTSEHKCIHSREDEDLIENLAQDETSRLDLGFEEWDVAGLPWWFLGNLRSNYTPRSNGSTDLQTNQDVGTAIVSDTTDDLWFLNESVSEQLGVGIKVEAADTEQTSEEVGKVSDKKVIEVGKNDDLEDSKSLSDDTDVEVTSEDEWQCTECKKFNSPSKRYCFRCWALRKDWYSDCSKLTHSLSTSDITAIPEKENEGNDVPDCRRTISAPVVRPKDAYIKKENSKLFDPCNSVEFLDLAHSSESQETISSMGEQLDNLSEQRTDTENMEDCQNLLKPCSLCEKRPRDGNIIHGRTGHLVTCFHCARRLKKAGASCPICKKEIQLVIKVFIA
Target sequence (Q00987 whole entry, looked up): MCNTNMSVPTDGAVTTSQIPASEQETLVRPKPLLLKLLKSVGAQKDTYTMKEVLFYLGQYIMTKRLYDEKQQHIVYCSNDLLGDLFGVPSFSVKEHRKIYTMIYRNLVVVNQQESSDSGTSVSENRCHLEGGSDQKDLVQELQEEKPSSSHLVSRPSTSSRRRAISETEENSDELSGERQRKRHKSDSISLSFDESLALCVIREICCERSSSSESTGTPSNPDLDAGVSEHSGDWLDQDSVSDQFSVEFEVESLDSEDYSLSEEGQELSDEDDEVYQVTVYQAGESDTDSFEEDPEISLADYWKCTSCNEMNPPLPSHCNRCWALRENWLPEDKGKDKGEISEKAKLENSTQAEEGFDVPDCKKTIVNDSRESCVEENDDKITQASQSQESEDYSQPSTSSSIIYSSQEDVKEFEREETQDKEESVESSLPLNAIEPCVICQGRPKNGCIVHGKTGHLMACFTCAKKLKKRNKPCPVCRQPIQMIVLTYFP
XBP1 UPR activ = adaptive UPR (XBP1) activation; activation, % at 20 µM; actives 0.33% (n = 330,000); CHO-XBP1 luciferase reporter, IRE1-XBP1 UPR activation, luminescence; percent of tunicamycin response, DMSO as zero;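 active = versus positive control, 20 µM dose yields 30% or more activation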;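 also: 100% = tunicamycin at 10 µg/mL and 0% = DMSO only wells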
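Material: CHO cell line with stable XBP1 luciferase reporter; buffer or medium: F12 medium containing 10% fetal bovine serum; compound: single point, 20 µM final compound, 1% DMSO; incubation: 6 h treatment, 37 °C; measured by: glow luminescence from Steady-Glo reagent; evaluation: activation, % of tunicamycin; control set: tunicamycin high, DMSO low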
Exocytosis inh = blocks lytic granule exocytosis. AID 651702. actives 0.66% (n = 360,000). TALL-104 LAMP-1 surface exposure, flow cytometry; cells stimulated with thapsigargin and PMA. inhibition, % at 10 µM;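 active = inhibition above about 55%, limit read from the data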
Mdm2 MdmX conf = human Mdm2/MdmX binding inhibition, confirmed. shares compounds with Mdm2 MdmX PPI. luminescent assay. inhibition, % at 8 µM. actives 55% (n = 10,000). AID 489028; in the data active = inhibition above about 40%
FLuc counter = inhibits full-length luciferase, flagging false Mdm2/MdmX hits | shares compounds with Mdm2 MdmX PPI | actives 77% (n = 6,200) | inhibition, % at 8 µM | SaOS-2 full-length luciferase counterscreen, luminescence;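 active = mean inhibition at 8 µM reaching about 37%, which flags the compound as non-specific, limit read from the data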;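 also: p53-null SaOS-2 cells with luciferase driven by a doxycycline-inducible promoter; compound on cells about two nights before reading with doxycycline added after day one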
* hit, by the source's call; . = no result shown.

SMILES	UPR CHOP act	ABHD5-PLIN5 inh	Mdm2 MdmX PPI	XBP1 UPR activ	Exocytosis inh	Mdm2 MdmX conf	others
CCc1nc2c(c(=O)c3ccccc3n2C)c(=O)n1C1CCCCCC1	-4	5	52*	6	-3	76*	FLuc counter=81*
Cc1ccc(N(C(=O)CNC(=O)c2ccco2)C(C(=O)NC2CCCC2)c2ccncc2)c(C)c1 (stereo not given)	3	-4	6	-7	7	.
CSc1nc(Oc2ccc3ccccc3c2)c2ccccc2n1	-2	-10	55*	0	0	7
COc1ccc(-c2cc(C(=O)Nc3ccccc3O)c3ccccc3n2)cc1OC	9	-6	52*	2	0	52*	FLuc counter=107*
C=CC(=O)Nc1ccc(Nc2nc(NC3CCC(N(C)C)CC3)nc3c2ncn3C(C)C)cc1 (stereo not given)	-2	-4	96*	-4	-4	100*	FLuc counter=52*
COc1ccc(NC(=O)CSc2nc3[nH]c(=O)cc(O)c3s2)cc1OC	1	-10	30	-1	-1	.
O=C(Cn1nnc(-c2ccccc2NC(=O)c2ccccc2F)n1)NCc1ccco1	3	4	50*	19	2	24
Cc1cc(C)cc(C(=O)NC(=S)Nc2ccc(Cc3ccncc3)cc2)c1	0	5	44	-2	1	.
CN(C)CCCNc1cc(C(C)(C)C)nc2c(-c3ccccc3)cnn12	13	7	100*	15	6	52*	FLuc counter=72*
CC(=O)Nc1ccc(Nc2cc(C(C)C)nc3c(-c4ccccc4)c(C)nn23)cc1	0	-10	55*	10	20	43*	FLuc counter=54*
CN1C(c2ccc(F)cc2)=CS/C1=C(/C#N)c1nnc(N2CCOCC2)n1-c1ccccc1	1	1	-6	-1	0	.
CC(NC(=O)c1ccc(CS(C)(=O)=O)cc1)c1ccc(-c2ccccc2)cc1 (stereo not given)	2	-2	52*	-1	-5	-2
COc1cc(N2Cc3ccccc3C2)ccc1C=O	2	-3	-17	-3	0	.
Cc1ccc(NC(=O)CC2S/C(=N/N=C/C=C/c3ccccc3)NC2=O)cc1Cl (stereo not given)	4	1	54*	0	3	7
O=[N+]([O-])c1cc(S(=O)(=O)N2CCOCC2)ccc1N1CCCC1	2	2	6	-2	5	.
COc1ccc(-c2nc3ccc(N4CCN(C)CC4)cc3c(=O)[nH]2)cc1	1	-7	-26	-2	4	.
O=c1cc(-c2ccccc2Cl)oc2c([N+](=O)[O-])c(O)cc(O)c12	-1	0	83*	-5	-1	76*	FLuc counter=21
COc1ccc(Nc2oc(COc3ccc(C)cc3)nc2C#N)cc1	3	-9	59*	3	1	74*	FLuc counter=61*
Cc1cc(C)cc(NS(=O)(=O)c2ccc(-c3cnc(C4CC4)o3)cc2)c1	-1	-10	75*	8	7	68*	FLuc counter=69*
NS(=O)(=O)c1ccc(-n2nncc2C23CC4CC(CC(C4)C2)C3)cc1	-2	-8	5	-5	-2	.
O=C(N/N=C/c1ccc(OC(=O)c2ccccc2)cc1)c1ccc(CN2CCOCC2)cc1	0	4	8	0	1	.
Cc1ccc(Cn2ccc(NC(=O)c3cc(-c4cccc(Cl)c4)on3)n2)cc1	-3	-1	55*	1	4	17
O=C1CN(c2nc(-c3ccccc3)c3cc(Cl)ccc3n2)c2ccccc2N1	36	4	68*	22	-2	1
